Laboratory results as given in ChEMBL document CHEMBL1151481, “Cytotoxic polyprenylated xanthones from the resin of Garcinia hanburyi” (J Nat Prod, 2009).

Tested on: HeLa
Experiment: Cytotoxicity against human HeLa cells after […] by MTT assay
Format: functional, cell-based
How it was run: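 MTT read-out on HeLa cells, with an adriamycin positive control. Each determination was run in triplicate and reported as mean ± SEM. The 50% inhibitory concentration was obtained by interpolating concentration–inhibition curves.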

Structure (SMILES)	IC50 (Homo sapiens, HeLa)	IC50 (hela)
CC(C)=CCC[C@]1(C)C=Cc2c(O)c3c(c(CC=C(C)C)c2O1)O[C@]12C(=C[C@@H]4C[C@H]1C(C)(C)O[C@@]2(C/C=C(/C)C(=O)O)C4=O)C3=O [GAMBOGIC ACID]	700 nM	
CC(C)=CCC/C(C)=C/COc1cc(O)c2c(c1CC=C(C)C)O[C@]13C(=C[C@@H]4C[C@H]1C(C)(C)O[C@@]3(CC=C(C)C)C4=O)C2=O	4090 nM	
CC(C)=CCCC1(C)C=Cc2c(O)c3c(c(CC=C(C)C)c2O1)O[C@]12C(C3=O)C(O)[C@@H]3C[C@H]1C(C)(C)O[C@@]2(C/C=C(/C)C(=O)O)C3=O (stereo in doubt; 14)		630 nM
COC(=O)/C(C)=C\C[C@@]12OC(C)(C)[C@@H]3C[C@@H](CC4C(=O)c5c(O)c6c(c(CC=C(C)C)c5O[C@]431)OC(C)(C)C=C6)C2=O (stereo partly specified)	111000 nM	
CC(C)=CCc1c2c(c(O)c3c1O[C@]14C(C3=O)[C@@H](O)[C@@H]3C[C@H]1C(C)(C)O[C@@]4(C/C=C(/C)C(=O)O)C3=O)C=CC(C)(C)O2 (stereo partly specified)	1710 nM	
CC(C)=CCc1c2c(c(O)c3c1OC(C)(C)C1CCC(C)=CC31)C(=O)C1=C[C@@H]3C[C@H]4C(C)(C)O[C@@](C/C=C(/C)C(=O)O)(C3=O)[C@@]14O2 (stereo partly specified) [GAMBOGEFIC ACID]	560 nM	
CC(C)=CCCC1(C)C=Cc2c(O)c3c(c(CC=C(C)C)c2O1)O[C@]12C(C3=O)C(O)[C@@H]3C[C@H]1C(C)(C)O[C@@]2(C/C=C(/C)C(=O)O)C3=O (stereo in doubt; 13)	640 nM	
CC(C)=CCC/C(C)=C/Cc1c(O)c(CC=C(C)C)c2c(c1O)C(=O)C1C(O)[C@@H]3C[C@H]4C(C)(C)O[C@@](C/C=C(/C)C(=O)O)(C3=O)[C@@]14O2 (stereo partly specified)	5080 nM	
CO[C@]12C=C3C(=O)c4c(O)c5c(c(CC=C(C)C)c4O[C@@]34[C@@H](C1)C(C)(C)O[C@@]4(C/C=C(/C)C(=O)O)C2=O)O[C@@](C)(CCC=C(C)C)C=C5	850 nM	
C=C(C)C1CCC2(C)CC1c1c(O)c3c(c(CC=C(C)C)c1O2)O[C@]12C(=C[C@]4(OC)C[C@H]1C(C)(C)O[C@@]2(C/C=C(/C)C(=O)O)C4=O)C3=O (stereo partly specified)	910 nM	
CO[C@]12C=C3C(=O)c4c(O)c5c(c(CC=C(C)C)c4O[C@@]34[C@@H](C1)C(C)(C)O[C@@]4(C/C=C(/C)CO)C2=O)OC(C)(C)C=C5	1210 nM	
CO[C@]12C=C3C(=O)c4c(O)c5c(c(CC=C(C)C)c4O[C@@]34[C@@H](C1)C(C)(C)O[C@@]4(C/C=C(/C)C(=O)O)C2=O)O[C@](C)(CCC=C(C)C)C=C5	930 nM	
CC(C)=CCc1c2c(c(O)c3c1O[C@]14C(=C[C@@H]5C[C@H]1C(C)(C)O[C@@]4(C/C=C(/C)C(=O)O)C5=O)C3=O)C=CC(C)(CC/C=C/C(C)(C)O)O2 (stereo partly specified) [OXYGAMBOGIC ACID]	1910 nM	
CC(C)=CCC/C(C)=C/Cc1c(O)c2c(c3c1O[C@@H](C(C)(C)O)C3)O[C@]13C(=C[C@@H]4C[C@H]1C(C)(C)O[C@@]3(C/C=C(/C)C(=O)O)C4=O)C2=O [GAMBOGENIFIC ACID]	1790 nM	
CC(C)=CCC/C(C)=C/Cc1c(O)c(CC=C(C)C)c2c(c1O)C(=O)C1C=CCC3C(C)(C)OC4(CC=C(C)C(=O)O4)C13O2 (stereo unspecified)	8680 nM	
COc1cccc2c1C(=O)c1c(O)c3c(c(O)c1C2=O)C[C@@](O)(C(=O)CO)C[C@@H]3O[C@H]1C[C@H](N)[C@H](O)[C@H](C)O1 [DOXORUBICIN]	410 nM	
